Source: PubChem (several laboratories)
Compounds with a hit are over-represented: about 1.6% of the library has one in this group of screens.
NOD2 RIPK2 PPI: NOD2-RIPK2 protein interaction inhibition; inhibition, % at 4.98 µM; CHO BLA complementation NOD2-RIPK2, CCF4 ratio; O43353; AID 624267; hit rate 0.38% among 360,000; in the data active = inhibition above about 21%;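 also: 0% = vehicle only and 100% = reference blocker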
ABHD5-PLIN5 inh: inhibitors of human ABHD5-perilipin-5 interaction. AID 602281. inhibition, % at 4 µM. Split G. princeps luciferase complementation, luminescence, 4 h. hit rate 0.78% among 360,000. Q00G26+Q8WTS1;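 active = inhibition above the mean inhibition across every tested compound plus 3 SD, cut at about 22% in these data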;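 also: 0% = DMSO only wells and the 100% control is not disclosed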
Dynein cargo inh: blocks dynein driven cargo transport along microtubules. hit rate 0.47% among 220,000. AID 1381. z-score, hits read low. 3617.4 mouse cells, GR-EGFP nuclear translocation imaging; test concentration mostly 20 µM; stimulated with dexamethasone, 1 µM; hits give low values;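 active = plate z-score of nuclear minus cytoplasmic receptor signal below a set negative limit, without overly bright fluorescence or cell loss, cut at about -3.5 in these data, passing the limit was not always enough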;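 also: z-score of nuclear minus cytoplasmic ring GR-EGFP intensity difference per well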
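Buffer or medium: tet-free medium with charcoal-stripped serum / Also added: dexamethasone agonist, 1.0 µM final, for 30 min / Timing: induction 48 h, compound 1 h, agonist 30 min / Measured by: high-content fluorescence imaging after fixation / Read-out: nuclear-to-cytoplasmic GR-EGFP distribution per well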
TLR4-MyD88 BLA: blocks binding of human TLR4 to MyD88; O00206+Q99836; HeLa CL3-4 TLR4/MyD88 BLA complementation, FRET ratio; inhibition, % at 8.4 µM; hit rate 0.18% among 200,000; AID 861; in the data active = inhibition above about 25%;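 also: 0% = vehicle and 100% = reference inhibitor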
Beta2AR agonist: activates human beta-2 adrenergic receptor causing internalization | response, % (no concentration beside the values) | hit rate 0.43% among 340,000 | P07550 | Am2.2-beta2AR cells, FAP receptor internalization, flow cytometry | AID 504454;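 active = response above a set limit, near 3 SD of response in nonfluorescent compounds, cut at about 42% in these data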
TLR9-MyD88 inh: TLR9-MyD88 interaction inhibition; Q9NR96+Q99836; CHO BLA complementation TLR9-MyD88, CCF4 FRET ratio; hit rate 0.21% among 340,000; inhibition, % at 4.98 µM;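 active = inhibition above the mean over all tested compounds plus 3 SD, cut at about 21% in these data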;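 also: 0% = DMSO only wells and 100% = clavulanate BLA inhibitor control wells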
* hit, by the source's call; nt = not tested or not shown.

SMILES | NOD2 RIPK2 PPI | ABHD5-PLIN5 inh | Dynein cargo inh | TLR4-MyD88 BLA | Beta2AR agonist | TLR9-MyD88 inh
Cc1c(C(=O)Nc2ccccc2N2CCN(C)CC2)oc2ccc(F)cc12 | 6 | 22* | nt | nt | 10 | 12
COCc1cccc(-c2csc(C(C)(NC(C)=O)c3ccccc3)n2)c1 (configuration not stated) | 2 | -10 | nt | nt | nt | nt
Cc1cn([C@H]2C[C@H](O)[C@@H](CNC(=O)[C@H](N)C3CC3)O2)c(=O)[nH]c1=O | -7 | 6 | nt | nt | nt | 1
O=C(/C=C/c1ccccc1Cl)c1ccc(O)cc1 | -1 | 16 | -1.1 | nt | 8 | -2
COC(=O)/C(=C\c1ccc([N+](=O)[O-])o1)NC(=O)c1ccccc1 | -4 | -2 | 0.59 | -10 | 56* | -13
O=C(O)CN1C(=O)C2C3C=CC(C2C1=O)C1C(=O)N(CC(=O)O)C(=O)C31 (configuration not stated) | -4 | 3 | nt | nt | 0 | -7
COc1ccc2cc(-c3[nH]ncc3CN3C[C@@H]4CCC[C@H]3C4)ccc2c1 | -2 | 23* | -0.074 | 2 | -7 | 4
Cc1cc(C)cc(-n2c3nc4ccccc4nc3c3c(=O)n(Cc4ccco4)cnc32)c1 | 6 | 60* | -0.86 | 13 | -5 | -5
NC(=O)C1CCN(C2=C(Cl)C(=O)c3ccccc3C2=O)CC1 | 6 | -44 | -2.9 | 7 | 46* | 3
COC(=O)c1ccc(COc2ccc(/C=C(\C#N)c3nc4ccccc4[nH]3)cc2OC)o1 | 8 | -2 | -0.0049 | 0 | 43* | 9
c1ccc(-[n+]2nc(Nc3cccc4ccccc34)sc2-c2c3ccccc3cc3ccccc23)cc1 | 51* | 11 | nt | nt | 1 | 44*
COc1ccc(Cl)cc1C(Nc1cccnc1)c1ccc2cccnc2c1O (configuration not stated) | 10 | 23* | -0.35 | 5 | 8 | -1
CCc1nc2c(OCc3cccc(Cl)c3)cccn2c1N(C)C(=O)c1ccco1 | 2 | -4 | nt | nt | nt | nt
CCOc1ccc2[nH]c(C(=O)N/N=C/c3ccc(OC)cc3)cc2c1 | 9 | -6 | nt | nt | 52* | -7
CN1CCN(C2Cc3ccccc3Sc3cc(C(F)(F)F)ccc32)CC1 (configuration not stated) | nt | nt | nt | nt | 16 | nt
Cc1cccc(C)c1NC(=O)C1c2ccccc2OCC(=O)N1CCCN1CCOCC1 (configuration not stated) | 2 | 1 | nt | nt | nt | nt
CN1CCN(CCCNC(=O)c2ccc(/C=C3\Sc4ccccc4N(Cc4ccc(F)cc4)C3=O)cc2)CC1 | 2 | 13 | -0.18 | 15 | 99* | 0
CC(C)C[C@@H]1CN(CCCC[C@H]2CNC(=O)C(=O)N2CCC2CCCCC2)C(=O)C(=O)N1CC1CCCCC1 | -17 | -4 | nt | nt | nt | nt
COc1cc(CCC(=O)OCC(=O)Nc2ccc(F)cc2F)cc(OC)c1OC | -15 | 0 | nt | nt | 0 | -4
CCNC(=O)/C(C#N)=C/c1c(N2CCOCC2)nc2ccccn2c1=O | -11 | 2 | 0.25 | 1 | 47* | -3
CCOC(=O)C1=C(C)NC(C)=C(C(=O)OCC)C1c1cccc([N+](=O)[O-])c1 | -7 | -7 | nt | nt | nt | 8
O=C1C=CC(=C(c2ccc(O)cc2)c2ccc(O)cc2)C=C1 | 1 | 78* | nt | nt | -3 | -15
COc1ccc(C2/C=C\CN(C(=O)Nc3ccccc3)CC(=O)N2Cc2ccc(F)cc2)cc1 (configuration not stated) | 7 | -3 | -1.9 | nt | 1 | 7
O=c1oc(-c2ccco2)nc2c1cnn2-c1ccccc1 | 2 | 1 | -1.1 | -12 | 14 | -12
CCSc1ccccc1C(=O)n1nnc2ccccc21 | 4 | 2 | -4* | 14 | 12 | 4
CC1CCc2c(sc3nc(C(C)(C)C)nc(N4CCN(C(=O)CCl)CC4)c23)C1 (configuration not stated) | 13 | 18 | nt | nt | 50* | -11
